Converted amounts (≈) assume the structure as drawn.
Test system: not listed separately
Experiment: Antioxidant activity assessed as H2O2 radical scavenging activity
Type: functional
Method in brief: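 Compounds at 0.05, 0.1, 0.2 and 0.4 mg/mL in phosphate buffer pH 7.4. 0.353 mL of 4 mM H2O2 in phosphate buffer added to 2.0 mL of each solution, absorbance read at 239 nm. Percent inhibition calculated from absorbances relative to control. Triplicate, mean ± SEM.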

Row | SMILES | IC50 [µg/mL]
1 | Cc1c(C)c2c(c(C)c1O)CCC(C)(C(=O)O)O2 (centres undefined) [TROLOX] | 25.88 (≈ 103 µM)
2 | O=C1O[C@H]([C@@H](O)CO)C(O)=C1O [ASCORBIC ACID] | 17.11 (≈ 97.1 µM)

Test system: not listed separately
Experiment: Antioxidant activity assessed as ABTS radical scavenging activity incubated for 40 mins
Type: functional
Method in brief: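 Test compound at 0.05, 0.1, 0.2 and 0.4 mg/mL (200 µL) added to 1.8 mL ethanolic ABTS 7mM. Incubated 40 min at room temperature, absorbance read at 735 nm against ABTS solution. Percent inhibition computed from absorbances and used to derive IC50. Triplicate, mean ± SEM; ascorbic acid as reference.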

Row | SMILES | IC50 [µg/mL]
3 | Cc1c(C)c2c(c(C)c1O)CCC(C)(C(=O)O)O2 (centres undefined) [TROLOX] | 22.15 (≈ 88.5 µM)
4 | O=C1O[C@H]([C@@H](O)CO)C(O)=C1O [ASCORBIC ACID] | 13.85 (≈ 78.6 µM)

Target: Sigma non-opioid intracellular receptor 1 (Cavia porcellus, UniProt Q60492)
Sequence (Q60492 whole entry): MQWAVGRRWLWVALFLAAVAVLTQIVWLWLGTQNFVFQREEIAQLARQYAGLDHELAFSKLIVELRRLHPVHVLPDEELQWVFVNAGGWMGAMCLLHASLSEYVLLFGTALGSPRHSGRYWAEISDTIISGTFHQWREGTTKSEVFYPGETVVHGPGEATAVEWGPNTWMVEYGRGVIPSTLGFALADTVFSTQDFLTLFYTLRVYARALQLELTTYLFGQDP
Experiment: Displacement of [3H]-(+)-pentazocine from sigma1 receptor in guinea pig brain cortex membranes incubated for 120 mins by solid scintillation counting method
Type: cell membranes
Method in brief: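 Guinea pig brain cortex membranes (about 100 µg protein) with 2 nM [3H]-(+)-pentazocine in 50 mM TRIS pH 7.4 at 37 °C. Non-specific binding defined with 10 µM unlabeled (+)-pentazocine. Six concentrations, 10^-5 to 10^-10 M, in duplicate. 120 min with shaking, filtration, solid scintillator counting.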

Row | SMILES | Ki [nM]
5 | O=C1CCc2ccccc2N1CCCCN1CCN(c2ccccn2)CC1 | 120
6 | O=c1oc(-c2ccccc2)nn1CCCCN1CCN(c2ccccn2)CC1 | 944
7 | O=C1CCc2ccccc2N1CCCCN1CCc2ccc([N+](=O)[O-])cc2C1 | 179
8 | O=c1oc(-c2ccccc2)nn1CCCCN1CCc2ccc([N+](=O)[O-])cc2C1 | 829
9 | O=c1oc(-c2ccccc2)nn1CCCCN1CCN(c2ccc(F)cc2)CC1 | 383

Target: Glutamate NMDA receptor; GRIN1/GRIN2B (Homo sapiens, UniProt Q05586+Q13224)
Sequence (Q13224 whole entry, other chains not shown): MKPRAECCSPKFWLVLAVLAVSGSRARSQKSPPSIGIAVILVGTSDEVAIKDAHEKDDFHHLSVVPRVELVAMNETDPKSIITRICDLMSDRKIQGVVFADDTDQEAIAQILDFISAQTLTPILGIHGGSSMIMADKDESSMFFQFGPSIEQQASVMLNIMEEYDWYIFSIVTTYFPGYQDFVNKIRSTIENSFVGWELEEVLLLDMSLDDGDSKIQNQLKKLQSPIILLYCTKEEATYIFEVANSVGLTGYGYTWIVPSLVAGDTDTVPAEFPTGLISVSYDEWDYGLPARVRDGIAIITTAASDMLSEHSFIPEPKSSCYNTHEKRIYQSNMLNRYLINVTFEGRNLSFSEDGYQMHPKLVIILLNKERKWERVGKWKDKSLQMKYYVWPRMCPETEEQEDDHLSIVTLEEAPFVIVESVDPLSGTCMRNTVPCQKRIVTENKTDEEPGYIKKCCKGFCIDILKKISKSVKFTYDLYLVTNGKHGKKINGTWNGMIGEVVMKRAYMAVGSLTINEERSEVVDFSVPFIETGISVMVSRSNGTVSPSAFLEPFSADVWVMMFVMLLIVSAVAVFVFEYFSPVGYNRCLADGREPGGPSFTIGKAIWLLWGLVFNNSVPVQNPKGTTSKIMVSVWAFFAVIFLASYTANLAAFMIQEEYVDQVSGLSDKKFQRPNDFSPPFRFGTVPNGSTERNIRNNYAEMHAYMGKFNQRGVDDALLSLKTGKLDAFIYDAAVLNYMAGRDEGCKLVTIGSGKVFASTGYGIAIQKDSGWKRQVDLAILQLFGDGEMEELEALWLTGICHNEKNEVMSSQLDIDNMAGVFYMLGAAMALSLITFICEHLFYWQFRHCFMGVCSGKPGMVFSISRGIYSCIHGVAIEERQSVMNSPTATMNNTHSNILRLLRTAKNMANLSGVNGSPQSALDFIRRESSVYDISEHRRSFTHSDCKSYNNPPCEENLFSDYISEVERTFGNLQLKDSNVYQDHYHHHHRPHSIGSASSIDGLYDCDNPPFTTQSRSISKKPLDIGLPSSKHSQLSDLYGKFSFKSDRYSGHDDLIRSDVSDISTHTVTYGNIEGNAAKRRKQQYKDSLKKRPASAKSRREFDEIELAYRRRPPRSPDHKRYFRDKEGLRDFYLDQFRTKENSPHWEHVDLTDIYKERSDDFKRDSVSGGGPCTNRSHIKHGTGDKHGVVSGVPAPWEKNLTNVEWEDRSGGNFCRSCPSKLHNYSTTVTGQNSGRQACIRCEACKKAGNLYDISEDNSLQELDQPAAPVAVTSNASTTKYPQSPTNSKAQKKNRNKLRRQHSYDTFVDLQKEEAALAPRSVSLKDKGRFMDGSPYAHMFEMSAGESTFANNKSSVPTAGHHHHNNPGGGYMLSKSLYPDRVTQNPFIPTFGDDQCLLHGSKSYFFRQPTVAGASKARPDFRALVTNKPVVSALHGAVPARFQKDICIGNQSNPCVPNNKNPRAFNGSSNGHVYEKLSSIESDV
Experiment: Displacement of [3H]ifenprodil from GluN1a/GluN2B (unknown origin) expressed in mouse L(tk-) cell membranes after 120 mins by solid scintillation counting method
Method in brief: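 Membranes (about 20 μg protein) from mouse L(tk-) cells stably carrying GluN1a/GluN2B, induced with 4 μM dexamethasone and 4 μM ketamine for 24 h. Incubated with 5 nM [3H]ifenprodil in 5 mM TRIS/1 mM EDTA pH 7.5 at 37 °C, 120 min. Non-specific binding defined with 10 μM ifenprodil.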

Row | SMILES | Ki [nM]
10 | O=C1CCc2ccccc2N1CCCCN1CCN(c2ccccn2)CC1 | 78
11 | O=c1oc(-c2ccccc2)nn1CCCCN1CCN(c2ccccn2)CC1 | 226
12 | O=C1CCc2ccccc2N1CCCCN1CCc2ccc([N+](=O)[O-])cc2C1 | 58
13 | O=c1oc(-c2ccccc2)nn1CCCCN1CCc2ccc([N+](=O)[O-])cc2C1 | 412
14 | O=c1oc(-c2ccccc2)nn1CCCCN1CCN(c2ccc(F)cc2)CC1 | 68

Test system: not listed separately
Experiment: Selectivity ratio of Ki for sigma1 receptor in guinea pig brain membranes to Ki for sigma2 receptor in rat liver membranes
Type: cell membranes

Row | SMILES | Ratio Ki
15 | O=C1CCc2ccccc2N1CCCCN1CCN(c2ccccn2)CC1 | 1.6
16 | O=c1oc(-c2ccccc2)nn1CCCCN1CCN(c2ccccn2)CC1 | 0.33
17 | O=C1CCc2ccccc2N1CCCCN1CCc2ccc([N+](=O)[O-])cc2C1 | 2.2
18 | O=c1oc(-c2ccccc2)nn1CCCCN1CCc2ccc([N+](=O)[O-])cc2C1 | 2.2
19 | O=c1oc(-c2ccccc2)nn1CCCCN1CCN(c2ccc(F)cc2)CC1 | 0.57

Target: T1, Sigma intracellular receptor 2 (Rattus norvegicus, UniProt Q5U3Y7)
T1 sequence (Q5U3Y7 whole entry): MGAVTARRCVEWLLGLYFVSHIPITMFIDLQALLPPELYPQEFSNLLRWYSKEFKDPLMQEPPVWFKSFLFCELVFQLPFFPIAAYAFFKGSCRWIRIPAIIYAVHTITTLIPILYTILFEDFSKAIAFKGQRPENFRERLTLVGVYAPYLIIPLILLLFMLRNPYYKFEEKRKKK
Experiment: Displacement of [3H]-di-o-tolylguanidine from sigma2 receptor in rat liver membranes in the presence of sigma1 receptor ligand (+)-pentazocine incubated for 120 mins by scintillation counting method
Type: cell membranes
Method in brief: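 Rat liver membranes (about 100 µg protein) with 3 nM [3H]di-o-tolylguanidine in 50 mM TRIS pH 8.0 containing 500 nM (+)-pentazocine, at rt. Non-specific binding defined with 10 µM unlabeled DTG. Concentrations 10^-5 to 10^-10 M, in duplicate. 120 min, filtration, scintillation counting. Three independent experiments, mean ± SEM.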

Row | SMILES | Ki [nM]
20 | O=C1CCc2ccccc2N1CCCCN1CCN(c2ccccn2)CC1 | 73
21 | O=c1oc(-c2ccccc2)nn1CCCCN1CCN(c2ccccn2)CC1 | 2800
22 | O=C1CCc2ccccc2N1CCCCN1CCc2ccc([N+](=O)[O-])cc2C1 | 80
23 | O=c1oc(-c2ccccc2)nn1CCCCN1CCc2ccc([N+](=O)[O-])cc2C1 | 383
24 | O=c1oc(-c2ccccc2)nn1CCCCN1CCN(c2ccc(F)cc2)CC1 | 686

Test system: not listed separately
Experiment: Selectivity ratio of Ki for sigma2 receptor in rat liver membranes to Ki for GluN1a/GluN2B (unknown origin) expressed in mouse L(tk-) cell membranes
Type: cell-based

Row | SMILES | Ratio Ki
25 | O=C1CCc2ccccc2N1CCCCN1CCN(c2ccccn2)CC1 | 0.9
26 | O=c1oc(-c2ccccc2)nn1CCCCN1CCN(c2ccccn2)CC1 | 12.4
27 | O=C1CCc2ccccc2N1CCCCN1CCc2ccc([N+](=O)[O-])cc2C1 | 1.4
28 | O=c1oc(-c2ccccc2)nn1CCCCN1CCc2ccc([N+](=O)[O-])cc2C1 | 0.9
29 | O=c1oc(-c2ccccc2)nn1CCCCN1CCN(c2ccc(F)cc2)CC1 | 10
